These results are taken from ChEMBL document CHEMBL4266021 (J Nat Prod, 2018).

pIC50, pKi: −log10 of the molar value.

The target of data set [1] is T1, carboxylesterase 1 (CE1) (Homo sapiens, UniProt P23141).
T1 sequence (P23141 whole entry): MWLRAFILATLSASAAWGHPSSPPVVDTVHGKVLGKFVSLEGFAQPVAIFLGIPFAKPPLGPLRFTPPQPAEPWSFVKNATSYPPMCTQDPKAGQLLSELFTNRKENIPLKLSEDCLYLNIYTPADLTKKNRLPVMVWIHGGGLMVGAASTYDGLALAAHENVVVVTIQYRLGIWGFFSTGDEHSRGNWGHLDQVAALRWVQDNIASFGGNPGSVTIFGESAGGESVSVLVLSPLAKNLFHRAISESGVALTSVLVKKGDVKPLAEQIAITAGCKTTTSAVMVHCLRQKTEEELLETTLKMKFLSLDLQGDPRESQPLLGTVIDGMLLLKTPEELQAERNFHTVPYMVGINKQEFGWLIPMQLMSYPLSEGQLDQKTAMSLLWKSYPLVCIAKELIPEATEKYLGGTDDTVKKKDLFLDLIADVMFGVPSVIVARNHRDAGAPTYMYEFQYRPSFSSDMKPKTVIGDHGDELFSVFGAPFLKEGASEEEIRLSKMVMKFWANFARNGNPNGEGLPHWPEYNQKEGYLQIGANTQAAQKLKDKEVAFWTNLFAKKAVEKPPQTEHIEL
The experiment in a line: Irreversible inhibition of human CE1 assessed as residual activity preincubated with enzyme followed by compound dilution measured after 18 hrs using o-NPA as substrate relative to control. The note with it: probe o-NPA, read-out: Activity.

The nature of data set [2]: Inhibition of human intestinal carboxylesterase using o-nitrophenyl acetate as substrate. In a few lines:
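Recombinant hiCE secreted from baculovirus-infected Spodoptera frugiperda cells and purified from serum-free medium. Activity measured spectrophotometrically with o-nitrophenyl acetate as substrate. Routinely at least 8 inhibitor concentrations tested, and Ki derived.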

Data set [3] concerns the target T2, Cholinesterase (Homo sapiens, UniProt P06276). The data set can be described thus: Inhibition of human BuChE at 10 uM using butyrylhiocholine as substrate relative to control.
Data set [4] is described as follows: Irreversible inhibition of human intestinal carboxylesterase assessed as residual activity preincubated with enzyme followed by compound dilution measured after 18 hrs using o-NPA as substrate relative to control. The gist of the method: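 Purified recombinant hiCE pre-incubated with inhibitor, then extensively diluted and passed through size-exclusion filtration to remove free compound. Recovered protein assayed for residual esterase activity with o-NPA. Benzil (reversible inhibitor) and DMSO (solvent) served as controls.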

The target in data set [5] is T1, carboxylesterase 1 (CE1). The data set can be described thus: Inhibition of human CE1 expressed in human U373MG cells assessed as reduction in enzyme-mediated oseltamivir hydrolysis at 10 uM preincubated for 10 mins followed by oseltamivir addition measured after 30 mins by UPLC-MS analysis relative to control. Type of data set: cell-based. The note with it: U373MG cells that express human CE1, probe oseltamivir. The gist of the method:
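U373MG glioblastoma cells expressing hCE1 (~10^6 per well) pretreated 10 min with 10μM inhibitor, then given oseltamivir (20μM final). After 30 min, media harvested, mixed with an equal volume of acetonitrile and centrifuged. Oseltamivir carboxylate quantified by UPLC (C18, water:acetonitrile gradient) with MS detection. Expressed as percent of DMSO-treated cells. Benzil used as positive control; duplicate points.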

The target in data set [6] is T3, Acetylcholinesterase (Homo sapiens, UniProt P22303). The experiment in a line: Inhibition of human AChE using acetylthiocholine as substrate.
T3 sequence (P22303 whole entry): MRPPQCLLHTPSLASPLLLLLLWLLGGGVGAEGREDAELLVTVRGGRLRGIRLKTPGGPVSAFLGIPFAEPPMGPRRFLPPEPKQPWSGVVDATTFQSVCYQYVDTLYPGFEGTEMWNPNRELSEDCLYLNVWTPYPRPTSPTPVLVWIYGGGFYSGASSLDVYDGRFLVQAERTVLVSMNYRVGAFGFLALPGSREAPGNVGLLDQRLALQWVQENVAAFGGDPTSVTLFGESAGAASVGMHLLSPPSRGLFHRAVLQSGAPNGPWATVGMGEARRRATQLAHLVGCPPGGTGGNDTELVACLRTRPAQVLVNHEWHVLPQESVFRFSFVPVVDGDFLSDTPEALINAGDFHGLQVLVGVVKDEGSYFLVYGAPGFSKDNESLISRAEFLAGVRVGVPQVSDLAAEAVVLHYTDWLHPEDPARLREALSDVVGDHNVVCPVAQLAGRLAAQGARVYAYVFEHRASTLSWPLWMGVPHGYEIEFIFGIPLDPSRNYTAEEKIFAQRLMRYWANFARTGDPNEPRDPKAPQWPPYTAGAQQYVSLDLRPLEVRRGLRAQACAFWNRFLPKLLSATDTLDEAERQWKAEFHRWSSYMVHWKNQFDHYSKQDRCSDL
The target in data set [7] is T3, Acetylcholinesterase. The experiment in a line: Inhibition of human AChE at 10 uM using acetylthiocholine as substrate relative to control.
Data set [8] addresses T2, Cholinesterase. The data set can be described thus: Inhibition of human BuChE using butyrylhiocholine as substrate.
Data set [9] concerns the target T1, carboxylesterase 1 (CE1). The data set can be described thus: Inhibition of human CE1 expressed in human U373MG cells assessed as reduction in enzyme-mediated oseltamivir hydrolysis by measuring oseltamivir carboxylate level at 10 uM preincubated for 10 mins followed by oseltamivir addition measured after 30 mins by UPLC-MS analysis relative to control. Type of data set: cell-based. Details: scale not given: the % may be the effect or the level left; call rule not given here. As to conditions: U373MG cells that express human CE1, probe oseltamivir, read-out: Activity. The gist of the method:
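U373MG glioblastoma cells engineered to express hCE1 (~10^6 per well) were pre-incubated 10 min with 10μM inhibitor, then oseltamivir was added (20μM final) for 30 min. Media were harvested, mixed with an equal volume of acetonitrile and centrifuged. Oseltamivir carboxylate was measured by UPLC (C18, water:acetonitrile gradient) with MS detection, as percent of DMSO-treated cells. Benzil was the positive control; duplicate points.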

In data set [10] the target is T4, Liver carboxylesterase 1 (Homo sapiens, UniProt P23141).
T4 sequence (P23141 whole entry): T1 sequence (P23141 whole entry)
The experiment in a line: Inhibition of human CE1 using o-NPA as substrate. The gist of the method: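 Recombinant human CE1 was purified from serum-free media of baculovirus-infected Spodoptera frugiperda cells secreting the enzyme. Activity was read spectrophotometrically with o-nitrophenyl acetate as substrate. At least 8 inhibitor concentrations were used and Ki was derived from them.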

For data set [11], the target named is T4, Liver carboxylesterase 1. The experiment in a line: Binding affinity to serine residue of human CE1 assessed as adduct formation at 10 uM by mass spectrum analysis. In a few lines:
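hCE1 purified from serum-free medium of baculovirus-infected Spodoptera frugiperda cells, incubated with 10μM inhibitor. Unbound compound removed by dilution and repeated size-exclusion spin chromatography. Intact mass by ESI positive-mode MS (600–2800 m/z) in 3:2 water-acetonitrile with 0.1% formic acid, 2 min acquisition. Spectra deconvoluted, and adduct read as mass shift versus DMSO-treated protein.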

T2 sequence (P06276 whole entry): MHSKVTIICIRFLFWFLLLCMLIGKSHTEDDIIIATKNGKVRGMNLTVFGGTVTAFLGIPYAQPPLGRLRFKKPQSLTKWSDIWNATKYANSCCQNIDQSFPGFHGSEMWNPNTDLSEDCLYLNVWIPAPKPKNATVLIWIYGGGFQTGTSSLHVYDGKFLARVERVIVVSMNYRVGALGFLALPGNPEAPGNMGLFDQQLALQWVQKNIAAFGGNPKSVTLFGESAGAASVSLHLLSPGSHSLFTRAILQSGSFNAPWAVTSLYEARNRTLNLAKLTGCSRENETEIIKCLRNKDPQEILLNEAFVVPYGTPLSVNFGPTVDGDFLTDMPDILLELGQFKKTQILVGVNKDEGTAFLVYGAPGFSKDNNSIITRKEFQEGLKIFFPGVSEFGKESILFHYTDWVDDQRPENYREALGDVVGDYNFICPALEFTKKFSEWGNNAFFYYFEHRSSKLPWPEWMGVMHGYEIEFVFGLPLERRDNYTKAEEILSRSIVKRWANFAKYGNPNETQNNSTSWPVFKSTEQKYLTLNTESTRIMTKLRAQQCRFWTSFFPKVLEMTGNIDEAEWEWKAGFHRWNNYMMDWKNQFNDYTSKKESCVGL

Take `C[C@H]1COc2c1c(=O)oc(=O)c1c3c(ccc21)C(C)(C)CCC3`: the activity at 18 h in [1] lay in the range of 3 to 16%. The negative-log Ki (pKi) in [2] is 9.12. The inhibition in [3] came out at 69%; in [7], 68%. In addition, the Activity in data set [4] was 1 to 9%. In addition, in data set [5], the inhibition at 0.5 h, 10 µM was more than 70%. For the same compound, the figures for the pIC50 in [6] and in data set [8] were 5.49 and 5.55, respectively. In addition, the activity at 0.5 h, 10 µM in [9] stood at 10%.

As to `Cc1cccc2c1ccc1c3occ(C)c3c(=O)oc(=O)c21`, the activity at 18 h in data set [1] turned out to be 54%. The negative-log Ki (pKi) in data set [2] is 9.09; in [10] it was 8.62. For the same compound, the inhibition was determined as 32% in data set [3] and 47% in data set [7]. For the same compound, in [4], the Activity is 4%. In [5], the inhibition at 0.5 h, 10 µM was more than 70%. The negative-log IC50 (pIC50) in data set [6] and in data set [8] was less than 5.00 throughout. In addition, the activity at 0.5 h, 10 µM in data set [9] came out at 12%.

On to `O=S(=O)(F)Cc1ccccc1` [PHENYLMETHYLSULFONYLFLUORIDE], for which the Activity entry in data set [11] is reported as “Active”.

As to `Cc1coc2c1c(=O)oc(=O)c1c3c(ccc12)C(C)(C)CCC3`, the activity at 18 h in data set [1] was in the range of 6 to 10%. This compound also had a pKi in data set [2] of 8.85. In addition, the values for the inhibition in data set [3] and in data set [7] were 38% and 65%, respectively. For the same compound, the Activity entry is “Active” in data set [11] and 0.1 to 40% in [4]. In addition, in data set [5], the inhibition at 0.5 h, 10 µM is more than 70%. Besides, the negative logarithm of the IC50 (pIC50) in [6] is 5.48; in [8] it was 5.10. In addition, the activity at 0.5 h, 10 µM in data set [9] came to 27%.

Regarding `O=C(C(=O)c1ccccc1)c1ccccc1` [BENZIL], the activity at 18 h in [1] was determined as 85%. Also, the Activity in data set [4] was 98%. Besides, the activity at 0.5 h, 10 µM in [9] turned out to be 5%.

Take `Cc1cccc2c1ccc1c3c(c(=O)oc(=O)c12)[C@@H](C)CO3`: the activity at 18 h in data set [1] came out at 9%. Besides, the negative-log Ki (pKi) in [2] is 9.21; in data set [10] it was 8.44. The inhibition in data set [3] worked out at 61%; in [7], 66%. The Activity result in data set [11] is “Active”; in data set [4], 18%. The inhibition at 0.5 h, 10 µM in data set [5] was 99%. Besides, the pIC50 in data set [6] was 4.99; in [8], 5.11. Besides, the activity at 0.5 h, 10 µM in [9] is 1%.

Broadly, the pKi is −log10 of the Ki, conventionally taken in molar units. Usually inhibition stands for how much of the control response was suppressed. Usually pIC50 stands for the negative decadic logarithm of the IC50, by convention in mol/L.
